Results as given in ChEMBL document CHEMBL1138409, “Diaryl substituted pyrazoles as potent CCR2 receptor antagonists” (Bioorg Med Chem Lett, 2007).
pIC50: −log10 of the molar value. The source made the active and inactive calls. No cut-off for these calls is given here.

Experiments:
[1] = target: T1, C-C chemokine receptor type 2 (Homo sapiens, UniProt P41597); experiment: Displacement of 125I-hMCP1 from CCR2 expressed in human peripheral blood monocytes after 60 mins; assay type: cell-based
Outline: (§1)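 Primary human blood monocytes, which express CCR2 endogenously, were incubated with 125I-hMCP-1 (2200 Ci/mmol) and the unlabeled compound. Incubation was 60 min at room temperature in 50 mM Hepes, 5 mM MgCl2 and 1 mM CaCl2, pH 7.4. Bound label was collected by filtration through PEI-presoaked GF/B filters and washed with 25 mM Hepes pH 7.5 containing 500 mM NaCl. Filters were then dried and counted by scintillation. Values are the mean of at least two experiments.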
Target sequence in this assay (P41597 whole entry): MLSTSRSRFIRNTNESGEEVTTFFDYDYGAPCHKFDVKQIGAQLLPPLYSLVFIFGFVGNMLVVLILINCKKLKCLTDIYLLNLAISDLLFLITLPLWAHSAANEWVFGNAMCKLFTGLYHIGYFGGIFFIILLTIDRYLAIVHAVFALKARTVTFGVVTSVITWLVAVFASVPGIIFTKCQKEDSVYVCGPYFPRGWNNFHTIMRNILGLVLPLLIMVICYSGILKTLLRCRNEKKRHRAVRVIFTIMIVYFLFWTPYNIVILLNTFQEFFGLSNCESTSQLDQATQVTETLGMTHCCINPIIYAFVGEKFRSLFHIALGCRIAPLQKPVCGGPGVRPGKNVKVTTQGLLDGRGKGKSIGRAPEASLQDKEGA

[2] = target: T1, C-C chemokine receptor type 2; experiment: Displacement of 125I-hMCP1 from CCR2 expressed in human peripheral blood monocytes less than 10 uM after 60 mins; assay type: cell-based; outline: as §1
Target sequence in this assay (P41597 whole entry): as above

[3] = target: T1, C-C chemokine receptor type 2; experiment: Displacement of 125I-hMCP1 from CCR2 expressed in human peripheral blood monocytes at 10 uM after 60 mins; assay type: cell-based
Target sequence in this assay (P41597 whole entry, looked up): as the sequence (P41597 whole entry) above

[4] = target: C-C chemokine receptor type 5 (Homo sapiens, UniProt P51681); experiment: Inhibition of CCR5
Sequence of C-C chemokine receptor type 5 (P51681 whole entry): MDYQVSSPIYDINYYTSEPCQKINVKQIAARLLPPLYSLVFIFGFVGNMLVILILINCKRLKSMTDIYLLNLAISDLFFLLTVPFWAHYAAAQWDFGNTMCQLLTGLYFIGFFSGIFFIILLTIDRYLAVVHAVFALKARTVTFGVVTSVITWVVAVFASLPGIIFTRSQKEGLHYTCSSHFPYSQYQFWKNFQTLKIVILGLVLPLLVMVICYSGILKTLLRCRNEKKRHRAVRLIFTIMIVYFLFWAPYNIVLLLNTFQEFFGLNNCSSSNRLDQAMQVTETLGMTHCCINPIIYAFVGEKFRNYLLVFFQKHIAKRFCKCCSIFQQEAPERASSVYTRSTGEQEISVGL

[5] = Clearance in Sprague-Dawley rat at 1 mg/kg, iv and 2 mg/kg, po; assay type: ADME, organism-based; conditions: in vivo
[6] = Volume of distribution in Sprague-Dawley rat; assay type: ADME, organism-based; conditions: in vivo
[7] = Half life in Sprague-Dawley rat; assay type: ADME, organism-based; conditions: in vivo
[8] = Oral bioavailability in Sprague-Dawley rat at 2 mg/kg; assay type: ADME, organism-based; conditions: in vivo
[9] = target: T1, C-C chemokine receptor type 2; experiment: Antagonist activity against human CCR2 receptor assessed as inhibition of MCP1-induced migration of human peripheral blood monocytes at 300 nM; assay type: functional; design: scale not given: the % may be the effect or the level left
Target sequence in this assay (P41597 whole entry, looked up): as the sequence (P41597 whole entry) above

[10] = target: T1, C-C chemokine receptor type 2; experiment: Displacement of 125I-hMCP1 from CCR2 expressed in human peripheral blood monocytes at 1 uM after 60 mins; assay type: cell-based
Target sequence in this assay (P41597 whole entry, looked up): as the sequence (P41597 whole entry) above

Compound | pIC50 [1] | further results
COC(=O)[C@H](CCCNC(=N)N)NC(=O)CCCOc1cc(-c2cc(Cl)cc(Cl)c2)nn1-c1ccc2ccccc2c1 | 5.12 | –
O=C(CCCc1cc(-c2cc(Cl)cc(Cl)c2)nn1-c1ccc2ccccc2c1)NCCCc1ccncc1 | 5.95 | –
COC(=O)[C@H](CCCNC(=N)N)NC(=O)CC(=O)Nc1cc(-c2cc(Cl)cc(Cl)c2)nn1-c1ccc2ccccc2c1 | – | IC50 [2]: Not Active
CCN(CC)CCCC(C)NC(=O)CCCc1cc(-c2cc(C(F)(F)F)cc(C(F)(F)F)c2)nn1-c1ccc2ccccc2c1 (centres undefined) | 6.20 | –
CCN(CC)CCCC(C)NC(=O)CCCc1cc(-c2cc(Cl)cc(Cl)c2)nn1-c1ccccc1 (centres undefined) | – | Activity [3]: 69%
COC(=O)[C@H](Cc1c[nH]cn1)NC(=O)CCCc1cc(-c2cc(Cl)cc(Cl)c2)nn1-c1ccc2ccccc2c1 | 5.55 | –
CCN(CC)CCCC(C)NC(=O)CCCc1cc(-c2cccc(OC)c2)nn1-c1ccc2ccccc2c1 (centres undefined) | 5.62 | –
COC(=O)[C@H](CCCNC(=N)N)NCCCCc1cc(-c2cc(Cl)cc(Cl)c2)nn1-c1ccc2ccccc2c1 | – | IC50 [2]: Not Active
CCN(CC)CCCC(C)NC(=O)CCCc1cc(-c2cc(Cl)cc(Cl)c2)nn1-c1cc(C(F)(F)F)cc(C(F)(F)F)c1 (centres undefined) | 5.19 | –
COC(=O)[C@H](CCCN=C(N)N)NC(=O)CCc1cc(-c2cc(Cl)cc(Cl)c2)nn1-c1ccc2ccccc2c1 | 5.32 | –
CCN(CC)CCCCNC(=O)CCCc1cc(-c2cc(Cl)cc(Cl)c2)nn1-c1ccc2ccccc2c1 | 5.91 | –
COC(=O)[C@H](CCCNC(=N)N)NC(=O)CCCc1cc(-c2cc(Cl)cc(Cl)c2)nn1-c1ccc2ccccc2c1 | 6.66 | clearance [5]: 8.3 mL/min/kg; Vd [6]: 0.98 L/kg; half-life [7]: 2.49 h; bioavailability [8]: 0%; pIC50 [4]: 7.20
CCN(CC)CCCC(C)NC(=O)CCCc1cc(-c2ccc(Cl)cc2)nn1-c1ccc2ccccc2c1 (centres undefined) | 6.35 | Activity [9]: inactive
CCN(CC)CCCC(C)NC(=O)CCCc1cc(-c2cccc(Cl)c2)nn1-c1ccc2ccccc2c1 (centres undefined) | 6.77 | Activity [9]: 57%
CCN(CC)CCCC(C)NC(=O)CCCc1cc(-c2ccccc2Cl)nn1-c1ccc2ccccc2c1 (centres undefined) | – | Activity [3]: 69%
COC(=O)[C@H](CCCNC(=N)N)NC(=O)c1cccc(-c2cc(-c3cc(Cl)cc(Cl)c3)nn2-c2ccc3ccccc3c2)c1 | – | IC50 [2]: Not Active
CN(C)CCCCNC(=O)CCCc1cc(-c2cc(Cl)cc(Cl)c2)nn1-c1ccc2ccccc2c1 | 5.74 | –
CCN(CC)CCCC(C)NC(=O)CCCc1cc(-c2cccc(F)c2)nn1-c1ccc2ccccc2c1 (centres undefined) | 6.28 | –
CCN(CC)CCCC(C)NC(=O)CCCc1cc(-c2cccc(C(F)(F)F)c2)nn1-c1ccc2ccccc2c1 (centres undefined) | 6.68 | –
O=C(CCCc1cc(-c2cc(Cl)cc(Cl)c2)nn1-c1ccc2ccccc2c1)NCCCc1ccc2c(n1)NCCC2 | 5.03 | –
CCCCC(CCCN(CC)CC)NC(=O)CCOc1cc(-c2cc(Cl)cc(Cl)c2)nn1-c1ccc2ccccc2c1 (centres undefined) | – | Activity [10]: 52%

The remaining molecules from weak to strong by pIC50 [1], led by results:

pIC50 [1] | Compound | further results
6.97 | CCN(CC)CCCC(C)NC(=O)CCCc1cc(-c2cc(Cl)cc(Cl)c2)nn1-c1ccc2ccccc2c1 (centres undefined) | clearance [5]: 28.1 mL/min/kg; Vd [6]: 13 L/kg; half-life [7]: 6.52 h; bioavailability [8]: 5%; pIC50 [4]: 6.66
6.97 | CCC(C)CC(CCCN(CC)CC)NC(=O)CCOc1cc(-c2cc(Cl)cc(Cl)c2)nn1-c1ccc2ccccc2c1 (centres undefined) | –
7.13 | CCN(CC)CCCC(CC(C)C)NC(=O)CCOc1cc(-c2cc(Cl)cc(Cl)c2)nn1-c1ccc2ccccc2c1 (centres undefined) | –
7.18 | CCN(CC)CCCC(C)NC(=O)CCOc1cc(-c2cc(Cl)cc(Cl)c2)nn1-c1ccc2ccccc2c1 (centres undefined) | –
7.21 | COC(=O)[C@H](CCCNC(=N)N)NC(=O)CCOc1cc(-c2cc(Cl)cc(Cl)c2)nn1-c1ccc2ccccc2c1 | –
7.36 | CCCC(CCCN(CC)CC)NC(=O)CCOc1cc(-c2cc(Cl)cc(Cl)c2)nn1-c1ccc2ccccc2c1 (centres undefined) | –
7.37 | COC(=O)[C@H](CCCNC(=N)N)NC(=O)CCNc1cc(-c2cc(Cl)cc(Cl)c2)nn1-c1ccc2ccccc2c1 | –
7.52 | CCN(CC)CCCC(C)NC(=O)CCNc1cc(-c2cc(Cl)cc(Cl)c2)nn1-c1ccc2ccccc2c1 (centres undefined) | –
8.05 | CCC(CCCN(CC)CC)NC(=O)CCOc1cc(-c2cc(Cl)cc(Cl)c2)nn1-c1ccc2ccccc2c1 (centres undefined) | –
8.22 | CCN(CC)CCCC(NC(=O)CCOc1cc(-c2cc(Cl)cc(Cl)c2)nn1-c1ccc2ccccc2c1)C(C)C (centres undefined) | pIC50 [4]: 5.79
